# Test results taken from ChEMBL document CHEMBL2010647, “N-Methylated sst2 Selective Somatostatin Cyclic Peptide Analogue as a Potent Candidate for Treating Neurogenic Inflammation” (ACS Med Chem Lett, 2011).
# The source made the active and inactive calls. The calls are words filed in the database; no cut-off is given here.
# Target: Somatostatin receptor type 2 (Homo sapiens, UniProt P30874)
# Assay: Binding affinity to human sst2 by in vitro receptor autoradiography assay
# Sequence of Somatostatin receptor type 2 (P30874 whole entry): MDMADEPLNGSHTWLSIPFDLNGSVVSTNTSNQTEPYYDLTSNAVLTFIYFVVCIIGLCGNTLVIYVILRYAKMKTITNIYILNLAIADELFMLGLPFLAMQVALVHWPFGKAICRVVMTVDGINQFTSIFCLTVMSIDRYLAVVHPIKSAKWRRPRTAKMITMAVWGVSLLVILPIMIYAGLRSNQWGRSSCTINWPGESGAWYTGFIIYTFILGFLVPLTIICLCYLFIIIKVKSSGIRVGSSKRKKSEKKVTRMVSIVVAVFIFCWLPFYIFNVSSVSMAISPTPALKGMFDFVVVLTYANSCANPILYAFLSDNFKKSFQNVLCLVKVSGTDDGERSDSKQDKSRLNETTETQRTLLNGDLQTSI
row,Structure (SMILES),IC50 [nM]
1,CC(C)[C@@H]1NC(=O)[C@H](CCCCN)N(C)C(=O)[C@@H](Cc2c[nH]c3ccccc23)N(C)C(=O)[C@H](Cc2ccc(O)cc2)NC(=O)[C@H](C)N(C)C(=O)[C@H](Cc2ccccc2)NC1=O,3.1
2,CC(C)[C@@H]1NC(=O)[C@H](CCCCN)N(C)C(=O)[C@@H](Cc2c[nH]c3ccccc23)N(C)C(=O)[C@H](Cc2ccc(O)cc2)NC(=O)[C@H](C)N(C)C(=O)[C@H](Cc2ccccc2)N(C)C1=O,44
3,CC(C)[C@@H]1NC(=O)[C@H](CCCCN)NC(=O)[C@@H](Cc2c[nH]c3ccccc23)N(C)C(=O)[C@H](Cc2ccc(O)cc2)NC(=O)[C@H](C)N(C)C(=O)[C@H](Cc2ccccc2)NC1=O,5.5
4,CC(C)[C@@H]1NC(=O)[C@H](CCCCN)NC(=O)[C@@H](Cc2c[nH]c3ccccc23)N(C)C(=O)[C@H](Cc2ccc(O)cc2)NC(=O)[C@H](C)N(C)C(=O)[C@H](Cc2ccccc2)N(C)C1=O,45

# Target: Somatostatin receptor type 2 (Rattus norvegicus) (UniProt P30680)
# Assay: Inhibition of sst2 in rat trachea assessed as effect on EFS-induced CGRP release in stimulated and poststimulated tracheal fraction at 500 nM after 8 mins by radioimmunoassay technique relative to control
# Type: tissue-based
# Set-up: scale not given: the % may be the effect or the level left
# Outline: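 Whole tracheae from exsanguinated, deeply anaesthetised rats, two per 1.8 mL organ bath, equilibrated 60 min with oxygenated Krebs (pH 7.2, 37 °C, 1 mL/min perfusion). Three static 8 min fractions; EFS (40 V, 0.1 ms, 10 Hz, 120 s) in the second. Peptide (500 nM) added at the start of fractions 2 and 3. CGRP measured by RIA in 200 μL samples, normalised to wet tissue weight; n = 5.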
# Sequence of Somatostatin receptor type 2 (Rattus norvegicus) (P30680 whole entry): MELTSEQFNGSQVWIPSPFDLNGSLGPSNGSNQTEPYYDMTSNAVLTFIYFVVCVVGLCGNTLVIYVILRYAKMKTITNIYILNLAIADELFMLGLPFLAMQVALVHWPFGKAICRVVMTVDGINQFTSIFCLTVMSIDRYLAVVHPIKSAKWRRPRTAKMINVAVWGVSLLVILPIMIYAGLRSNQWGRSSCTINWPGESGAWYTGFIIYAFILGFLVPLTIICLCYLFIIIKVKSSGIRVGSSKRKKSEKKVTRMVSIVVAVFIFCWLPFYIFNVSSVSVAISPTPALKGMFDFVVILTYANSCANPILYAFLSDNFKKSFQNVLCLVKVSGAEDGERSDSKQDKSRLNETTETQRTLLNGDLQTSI
row,Structure (SMILES),Activity [%]
1,CC(C)[C@@H]1NC(=O)[C@H](CCCCN)N(C)C(=O)[C@@H](Cc2c[nH]c3ccccc23)N(C)C(=O)[C@H](Cc2ccc(O)cc2)NC(=O)[C@H](C)N(C)C(=O)[C@H](Cc2ccccc2)NC1=O,153
2,CC(C)[C@@H]1NC(=O)[C@H](CCCCN)N(C)C(=O)[C@@H](Cc2c[nH]c3ccccc23)N(C)C(=O)[C@H](Cc2ccc(O)cc2)NC(=O)[C@H](C)N(C)C(=O)[C@H](Cc2ccccc2)N(C)C1=O,100
3,CC(C)[C@@H]1NC(=O)[C@H](CCCCN)NC(=O)[C@@H](Cc2c[nH]c3ccccc23)N(C)C(=O)[C@H](Cc2ccc(O)cc2)NC(=O)[C@H](C)N(C)C(=O)[C@H](Cc2ccccc2)NC1=O,360
4,CC(C)[C@@H]1NC(=O)[C@H](CCCCN)NC(=O)[C@@H](Cc2c[nH]c3ccccc23)N(C)C(=O)[C@H](Cc2ccc(O)cc2)NC(=O)[C@H](C)N(C)C(=O)[C@H](Cc2ccccc2)N(C)C1=O,268

# Target: Somatostatin receptor type 1 (Homo sapiens, UniProt P30872)
# Assay: Binding affinity to human sst1 by in vitro receptor autoradiography assay
# Sequence of Somatostatin receptor type 1 (P30872 whole entry): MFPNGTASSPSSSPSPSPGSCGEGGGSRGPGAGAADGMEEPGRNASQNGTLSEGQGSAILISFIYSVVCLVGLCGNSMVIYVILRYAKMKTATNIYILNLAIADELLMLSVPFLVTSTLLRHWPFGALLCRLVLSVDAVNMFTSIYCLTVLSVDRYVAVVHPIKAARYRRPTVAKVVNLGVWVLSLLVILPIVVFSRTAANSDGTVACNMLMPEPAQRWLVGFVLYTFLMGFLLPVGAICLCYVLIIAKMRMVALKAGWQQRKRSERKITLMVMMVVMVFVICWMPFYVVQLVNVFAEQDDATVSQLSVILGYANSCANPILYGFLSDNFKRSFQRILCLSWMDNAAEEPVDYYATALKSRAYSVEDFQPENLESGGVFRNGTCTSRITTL
row,Structure (SMILES),IC50 [nM]
1,CC(C)[C@@H]1NC(=O)[C@H](CCCCN)N(C)C(=O)[C@@H](Cc2c[nH]c3ccccc23)N(C)C(=O)[C@H](Cc2ccc(O)cc2)NC(=O)[C@H](C)N(C)C(=O)[C@H](Cc2ccccc2)NC1=O,> 1000
2,CC(C)[C@@H]1NC(=O)[C@H](CCCCN)N(C)C(=O)[C@@H](Cc2c[nH]c3ccccc23)N(C)C(=O)[C@H](Cc2ccc(O)cc2)NC(=O)[C@H](C)N(C)C(=O)[C@H](Cc2ccccc2)N(C)C1=O,> 1000
3,CC(C)[C@@H]1NC(=O)[C@H](CCCCN)NC(=O)[C@@H](Cc2c[nH]c3ccccc23)N(C)C(=O)[C@H](Cc2ccc(O)cc2)NC(=O)[C@H](C)N(C)C(=O)[C@H](Cc2ccccc2)NC1=O,> 1000
4,CC(C)[C@@H]1NC(=O)[C@H](CCCCN)NC(=O)[C@@H](Cc2c[nH]c3ccccc23)N(C)C(=O)[C@H](Cc2ccc(O)cc2)NC(=O)[C@H](C)N(C)C(=O)[C@H](Cc2ccccc2)N(C)C1=O,> 1000

# Target: Somatostatin receptor type 4 (Homo sapiens, UniProt P31391)
# Assay: Binding affinity to human sst4 by in vitro receptor autoradiography assay
# Sequence of Somatostatin receptor type 4 (P31391 whole entry): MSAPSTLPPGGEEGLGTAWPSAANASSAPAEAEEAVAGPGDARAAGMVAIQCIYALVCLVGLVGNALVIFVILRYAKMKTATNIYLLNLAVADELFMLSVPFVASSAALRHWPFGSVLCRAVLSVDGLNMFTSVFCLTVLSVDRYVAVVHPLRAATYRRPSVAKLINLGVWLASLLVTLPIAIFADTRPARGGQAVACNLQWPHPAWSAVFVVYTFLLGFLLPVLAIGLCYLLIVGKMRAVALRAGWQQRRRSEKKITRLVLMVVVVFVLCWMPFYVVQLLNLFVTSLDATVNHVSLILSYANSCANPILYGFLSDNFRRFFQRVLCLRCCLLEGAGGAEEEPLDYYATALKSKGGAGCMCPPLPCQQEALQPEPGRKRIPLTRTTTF
row,Structure (SMILES),IC50 [nM]
1,CC(C)[C@@H]1NC(=O)[C@H](CCCCN)N(C)C(=O)[C@@H](Cc2c[nH]c3ccccc23)N(C)C(=O)[C@H](Cc2ccc(O)cc2)NC(=O)[C@H](C)N(C)C(=O)[C@H](Cc2ccccc2)NC1=O,> 1000
2,CC(C)[C@@H]1NC(=O)[C@H](CCCCN)N(C)C(=O)[C@@H](Cc2c[nH]c3ccccc23)N(C)C(=O)[C@H](Cc2ccc(O)cc2)NC(=O)[C@H](C)N(C)C(=O)[C@H](Cc2ccccc2)N(C)C1=O,> 1000
3,CC(C)[C@@H]1NC(=O)[C@H](CCCCN)NC(=O)[C@@H](Cc2c[nH]c3ccccc23)N(C)C(=O)[C@H](Cc2ccc(O)cc2)NC(=O)[C@H](C)N(C)C(=O)[C@H](Cc2ccccc2)NC1=O,> 1000
4,CC(C)[C@@H]1NC(=O)[C@H](CCCCN)NC(=O)[C@@H](Cc2c[nH]c3ccccc23)N(C)C(=O)[C@H](Cc2ccc(O)cc2)NC(=O)[C@H](C)N(C)C(=O)[C@H](Cc2ccccc2)N(C)C1=O,> 1000

# Target: Somatostatin receptor type 3 (Homo sapiens, UniProt P32745)
# Assay: Binding affinity to human sst3 by in vitro receptor autoradiography assay
# Sequence of Somatostatin receptor type 3 (P32745 whole entry): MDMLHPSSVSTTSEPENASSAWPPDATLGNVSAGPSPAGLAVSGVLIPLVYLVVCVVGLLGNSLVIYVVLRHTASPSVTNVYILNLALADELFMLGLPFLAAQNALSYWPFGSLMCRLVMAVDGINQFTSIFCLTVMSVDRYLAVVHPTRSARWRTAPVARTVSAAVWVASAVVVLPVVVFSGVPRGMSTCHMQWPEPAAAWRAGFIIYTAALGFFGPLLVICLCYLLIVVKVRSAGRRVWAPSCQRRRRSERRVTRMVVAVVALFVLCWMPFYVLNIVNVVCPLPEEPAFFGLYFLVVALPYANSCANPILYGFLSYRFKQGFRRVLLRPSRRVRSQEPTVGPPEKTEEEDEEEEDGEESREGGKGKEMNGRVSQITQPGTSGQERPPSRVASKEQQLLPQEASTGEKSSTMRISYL
row,Structure (SMILES),IC50 [nM]
1,CC(C)[C@@H]1NC(=O)[C@H](CCCCN)N(C)C(=O)[C@@H](Cc2c[nH]c3ccccc23)N(C)C(=O)[C@H](Cc2ccc(O)cc2)NC(=O)[C@H](C)N(C)C(=O)[C@H](Cc2ccccc2)NC1=O,172
2,CC(C)[C@@H]1NC(=O)[C@H](CCCCN)N(C)C(=O)[C@@H](Cc2c[nH]c3ccccc23)N(C)C(=O)[C@H](Cc2ccc(O)cc2)NC(=O)[C@H](C)N(C)C(=O)[C@H](Cc2ccccc2)N(C)C1=O,200
3,CC(C)[C@@H]1NC(=O)[C@H](CCCCN)NC(=O)[C@@H](Cc2c[nH]c3ccccc23)N(C)C(=O)[C@H](Cc2ccc(O)cc2)NC(=O)[C@H](C)N(C)C(=O)[C@H](Cc2ccccc2)NC1=O,205
4,CC(C)[C@@H]1NC(=O)[C@H](CCCCN)NC(=O)[C@@H](Cc2c[nH]c3ccccc23)N(C)C(=O)[C@H](Cc2ccc(O)cc2)NC(=O)[C@H](C)N(C)C(=O)[C@H](Cc2ccccc2)N(C)C1=O,82

# Target: Somatostatin receptor type 5 (Homo sapiens, UniProt P35346)
# Assay: Binding affinity to human sst5 by in vitro receptor autoradiography assay
# Sequence of Somatostatin receptor type 5 (P35346 whole entry): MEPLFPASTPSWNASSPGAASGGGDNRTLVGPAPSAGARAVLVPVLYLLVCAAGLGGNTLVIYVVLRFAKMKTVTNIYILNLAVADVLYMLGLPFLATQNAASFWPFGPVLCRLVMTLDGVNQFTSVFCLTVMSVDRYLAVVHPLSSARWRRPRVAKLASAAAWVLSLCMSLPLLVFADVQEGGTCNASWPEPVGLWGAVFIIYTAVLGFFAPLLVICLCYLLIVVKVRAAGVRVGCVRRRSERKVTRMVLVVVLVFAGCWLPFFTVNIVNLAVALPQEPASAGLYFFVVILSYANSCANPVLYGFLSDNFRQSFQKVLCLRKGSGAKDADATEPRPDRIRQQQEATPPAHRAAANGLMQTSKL
row,Structure (SMILES),IC50 [nM]
1,CC(C)[C@@H]1NC(=O)[C@H](CCCCN)N(C)C(=O)[C@@H](Cc2c[nH]c3ccccc23)N(C)C(=O)[C@H](Cc2ccc(O)cc2)NC(=O)[C@H](C)N(C)C(=O)[C@H](Cc2ccccc2)NC1=O,196
2,CC(C)[C@@H]1NC(=O)[C@H](CCCCN)N(C)C(=O)[C@@H](Cc2c[nH]c3ccccc23)N(C)C(=O)[C@H](Cc2ccc(O)cc2)NC(=O)[C@H](C)N(C)C(=O)[C@H](Cc2ccccc2)N(C)C1=O,263
3,CC(C)[C@@H]1NC(=O)[C@H](CCCCN)NC(=O)[C@@H](Cc2c[nH]c3ccccc23)N(C)C(=O)[C@H](Cc2ccc(O)cc2)NC(=O)[C@H](C)N(C)C(=O)[C@H](Cc2ccccc2)NC1=O,126
4,CC(C)[C@@H]1NC(=O)[C@H](CCCCN)NC(=O)[C@@H](Cc2c[nH]c3ccccc23)N(C)C(=O)[C@H](Cc2ccc(O)cc2)NC(=O)[C@H](C)N(C)C(=O)[C@H](Cc2ccccc2)N(C)C1=O,76

# System: Rattus norvegicus
# Assay: Antiinflammatory activity in rat assessed as inhibition of mustard oil-evoked acute neurogenic plasma protein extravasation in paw skin at 100 ug/kg, ip […] administered 10 mins before induction of inflammation
# Type: functional
# Outline: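 Rats received peptide 100 μg/kg ip 10 min before inflammation was induced with 1% mustard oil on dorsal paw skin; solvent-only controls run alongside. Read-out: Evans blue accumulated per g wet skin, given as mean + SEM, n = 6–10. Tested in blocks of 14–15 rats per day over 6 days, with treatments randomized. Mann–Whitney U test vs solvent.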
Structure (SMILES),inhibition,inhibition in vivo at 0.1 mg/kg [%]
CC(C)[C@@H]1NC(=O)[C@H](CCCCN)N(C)C(=O)[C@@H](Cc2c[nH]c3ccccc23)N(C)C(=O)[C@H](Cc2ccc(O)cc2)NC(=O)[C@H](C)N(C)C(=O)[C@H](Cc2ccccc2)NC1=O,inactive,–
CC(C)[C@@H]1NC(=O)[C@H](CCCCN)N(C)C(=O)[C@@H](Cc2c[nH]c3ccccc23)N(C)C(=O)[C@H](Cc2ccc(O)cc2)NC(=O)[C@H](C)N(C)C(=O)[C@H](Cc2ccccc2)N(C)C1=O,–,40
